Compounds with a hit are over-represented: about 1% of the library has one in this group of screens.
PvdQ inh: blocks Pseudomonas aeruginosa PvdQ acylase activity | purified PvdQ acylase, fluorescence plate reader | inhibition, % at 10 µM | hit rate 0.063% among 340,000; in the data active means inhibition above about 30%, passing the limit was not always enough;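 further: 0% = vehicle neutral wells and 100% = reference inhibitor wells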
RAD54 inh: inhibitors of human RAD54 branch migration; Q92698; RAD54 Holliday junction branch migration, FAM/BHQ fluorescence; hit rate 0.14% among 360,000; inhibition, % at 10.4 µM; AID 602329;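 active means mean normalized replicate activity at least 40 and at least half of replicates scoring 40 or more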;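 further: 0% = median of neutral control wells and 100% = median of positive control wells; inhibitors cause a drop in the FAM fluorescence signal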
Target sequence (Q92698 whole entry, looked up): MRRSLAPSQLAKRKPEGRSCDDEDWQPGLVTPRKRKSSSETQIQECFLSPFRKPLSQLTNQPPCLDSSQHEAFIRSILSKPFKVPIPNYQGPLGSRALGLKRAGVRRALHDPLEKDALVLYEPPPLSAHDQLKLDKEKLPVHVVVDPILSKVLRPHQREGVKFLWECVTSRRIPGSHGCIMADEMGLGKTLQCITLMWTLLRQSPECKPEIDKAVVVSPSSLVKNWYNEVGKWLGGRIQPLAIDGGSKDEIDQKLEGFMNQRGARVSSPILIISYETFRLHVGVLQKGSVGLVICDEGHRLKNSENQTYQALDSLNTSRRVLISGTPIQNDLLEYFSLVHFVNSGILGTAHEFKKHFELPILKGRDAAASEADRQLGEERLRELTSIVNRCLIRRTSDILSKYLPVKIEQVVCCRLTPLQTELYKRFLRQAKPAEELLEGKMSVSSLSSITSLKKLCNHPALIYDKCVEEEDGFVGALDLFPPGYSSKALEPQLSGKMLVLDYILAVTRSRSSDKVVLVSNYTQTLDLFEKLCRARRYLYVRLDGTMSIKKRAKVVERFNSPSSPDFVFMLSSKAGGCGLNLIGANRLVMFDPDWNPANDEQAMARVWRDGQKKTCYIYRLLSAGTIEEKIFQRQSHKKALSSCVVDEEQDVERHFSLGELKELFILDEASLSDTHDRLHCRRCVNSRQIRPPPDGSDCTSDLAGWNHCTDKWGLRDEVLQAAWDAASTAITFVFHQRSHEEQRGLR
VIM-2 inh: blocks Pseudomonas aeruginosa VIM-2 metallo-beta-lactamase; purified VIM-2, nitrocefin hydrolysis, epi-absorbance fluorescence; inhibition, % at 5.6 µM; hit rate 0.89% among 290,000; AID 1527;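 active means inhibition above the mean of all tested compounds plus 3 SD, cutoff set per screening run, cut at about 7.5% in these data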;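 further: red hydrolysis product quenches plate fluorescence so inhibitors raise well fluorescence; 0% = enzyme with DMSO and 100% = DMSO without enzyme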
DNA FID counter: fluorescent intercalator displacement, NS3 helicase counter-screen. DNA fluorescent intercalator displacement, fluorescence. inhibition, % at 7.9 µM. hit rate 0.17% among 290,000; in the data active means inhibition above about 37%;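 further: 0% = vehicle and 100% = reference compound; higher means more ethidium bromide displaced from hairpin DNA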
IMP-1 inhibitor: blocks Pseudomonas aeruginosa IMP-1 metallo-beta-lactamase; AID 1556; purified IMP-1, nitrocefin hydrolysis, epi-absorbance fluorescence; hit rate 0.45% among 290,000; inhibition, % at 5.6 µM;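 active means inhibition above the mean plus 3 SD of all compounds in the same screening run, cut at about 4.5% in these data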;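 further: 0% = IMP-1 with DMSO and 100% = DMSO wells lacking enzyme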
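System – purified recombinant IMP-1 beta-lactamase · Input – IMP-1 dispensed at 0.2 nM · Timing – 15 min preincubation plus 25 min reaction at 25 °C · Signal – Epi-absorbance fluorescence, 480 nm excitation, 530 nm emission · Measure – percent IMP-1 inhibition derived from blank-referenced optical density · Controls – Enzyme-plus-DMSO low control, enzyme-free DMSO high control · Replication – singlicate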
* = called active by the depositor.

Screening O=C(O)CCNc1nc(-c2ccccc2)nc2ccccc12 returned PvdQ inh -15.2, RAD54 inh 3.2, VIM-2 inh 1.4, DNA FID counter -2.9 and IMP-1 inhibitor -1.3.
CCCNC(=O)C[C@H]1CC[C@@H]2[C@H](COc3ccc(NC(=O)c4cc(C)on4)cc3C(=O)N2C)O1 was read as RAD54 inh -18.9.
For C[C@@H]1CN([C@@H](C)CO)C(=O)Cc2cc(NC(=O)C3CC3)ccc2O[C@H]1CN(C)C(=O)Nc1ccc(F)cc1 the results were RAD54 inh 3.9.
`CCN(CC)CCNc1nc2cc(OC)c(OC)cc2c2nc(-c3ccccc3)nn12` gave PvdQ inh 5.6, RAD54 inh 106.0*, VIM-2 inh 1.7, DNA FID counter 28.4 and IMP-1 inhibitor -2.1.
For Cc1c(NC(=O)c2cccnc2Cl)c(=O)n(-c2ccccc2)n1C the results were PvdQ inh -0.7, RAD54 inh -11.0, VIM-2 inh -0.2, DNA FID counter -6.5 and IMP-1 inhibitor 7.0*.
For CCc1ccc(Nc2n[n+](-c3ccccc3)c(-c3ccc(N(CC)CC)cc3)s2)cc1 the results were PvdQ inh -26.5, RAD54 inh -21.3, VIM-2 inh 2.7, DNA FID counter -4.0 and IMP-1 inhibitor 7.9*.
CCC[n+]1c2ccccc2cc2ccccc21 was read as PvdQ inh 11.4, RAD54 inh 3.3, VIM-2 inh 0.5, DNA FID counter 38.3* and IMP-1 inhibitor 0.8.
For CC(C)Oc1cc2oc(=O)c3c(c2cc1Cl)CCC3 the results were PvdQ inh 6.9, RAD54 inh -2.5, VIM-2 inh -0.8, DNA FID counter -1.4 and IMP-1 inhibitor -2.5.
For CCOC(=O)C(CC)Sc1nnc2c3cc(C)ccc3n(C)c2n1 (stereo not given) the results were PvdQ inh -9.7, RAD54 inh -5.9, VIM-2 inh 9.4*, DNA FID counter -14.9 and IMP-1 inhibitor -0.5.
For COc1ccc(-c2cc(OC(=O)c3ccc(F)cc3)c3c(C)oc(C)c3c(=O)c2)cc1 the results were VIM-2 inh -1.6, DNA FID counter -23.4 and IMP-1 inhibitor 4.9*.
COc1ccc(C(=O)C[n+]2cc(-c3ccc(OC)cc3)n3c2CCCC3)cc1 was read as PvdQ inh -17.5, VIM-2 inh -2.0, DNA FID counter 9.6 and IMP-1 inhibitor -2.5.
For O=C(O)c1cc(Cl)c(Cl)cc1C(=O)Nc1cccc2cccnc12 the results were PvdQ inh -10.9, RAD54 inh -3.8, VIM-2 inh 9.1*, DNA FID counter 0.9 and IMP-1 inhibitor -3.4.
`COc1ccc(-c2cc(NCCc3ccncc3)n3ncnc3n2)cc1` gave PvdQ inh 2.2, RAD54 inh 13.3, VIM-2 inh 2.4, DNA FID counter -12.8 and IMP-1 inhibitor -2.0.
c1cncc(Nc2c3ccccc3nc3ccccc23)c1 was read as PvdQ inh 5.8, RAD54 inh 78.1*, VIM-2 inh 10.1*, DNA FID counter 37.3* and IMP-1 inhibitor -1.4.
c1cnc2ccc(-c3ccc4ncccc4c3)cc2c1 was read as PvdQ inh 47.4*, RAD54 inh 8.7, VIM-2 inh 2.3, DNA FID counter -26.3 and IMP-1 inhibitor -4.2.
`O=c1[nH]c2ccccc2cc1CN(CC1CCCO1)S(=O)(=O)c1ccc(Cl)cc1` (stereo not given) gave PvdQ inh -8.3, RAD54 inh 1.1, VIM-2 inh -0.4, DNA FID counter -30.1 and IMP-1 inhibitor -1.6.
O=S(=O)(c1ccc(C2CCCCC2)cc1)N1CCOCC1 was read as PvdQ inh 4.2, VIM-2 inh 0.8, DNA FID counter -12.2 and IMP-1 inhibitor 0.6.
For CCCCCc1ccc(OCCCC[n+]2ccccc2)c(CCCCC)c1 the results were PvdQ inh -4.1, VIM-2 inh -1.8, DNA FID counter 22.8 and IMP-1 inhibitor -0.4.
For CC(C)(c1ccccc1)c1ccc(OCCN2CCOCC2)cc1 the results were PvdQ inh -2.7, RAD54 inh -6.0, VIM-2 inh 1.4, DNA FID counter 6.5 and IMP-1 inhibitor 4.9*.
Screening CCCCCc1ccc(OCCCC[n+]2cccc(C)c2)c(CCCCC)c1 returned PvdQ inh 8.6, VIM-2 inh 0.5, DNA FID counter 41.1* and IMP-1 inhibitor -2.1.
Screening Cc1cc(Nc2cccc(F)c2)n2nc(C)nc2n1 returned PvdQ inh -2.5, RAD54 inh 11.3, VIM-2 inh 3.9, DNA FID counter 1.5 and IMP-1 inhibitor -3.2.
`CCOC(=O)/C(C#N)=C/c1ccc(SC)cc1` gave PvdQ inh 44.8*, VIM-2 inh -2.0, DNA FID counter -0.1 and IMP-1 inhibitor -1.5.
COc1ccc(-c2ccc([C@@H]3[C@H](CO)N4CCCCN(C(=O)NC(C)C)C[C@@H]34)cc2)cc1 was read as RAD54 inh 7.1.

Screens: PubChem BioAssay, several laboratories
